Data on six compounds can be found in ChEMBL document CHEMBL3351959, “Antinociceptive and antidepressant-like action of endomorphin-2 analogs with proline surrogates in position 2” (Bioorg Med Chem, 2014).

Active and inactive are the calls of the source. Where only a bound is given, the exact number is not on record here.

For data set [1], the system named is Mus musculus. Put plainly: Antidepressant activity in mouse assessed as reduction in immobility time at 3 ug, icv co-administered with beta-funaltrexamine measured 10 mins post-dose by forced swim test. The class given is functional, organism-based. An outline of the steps: (§1)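 Forced swim test in mice with the peptide at 3 µg/animal icv, co-injected with β-FNA (1 µg/animal), naltrindole (1 µg/animal) or nor-BNI (5 µg/animal). Swim starts 10 min after injection; 6-min session in water at 22 ± 1 °C; automated scoring of total immobility; 10 mice per group.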

In data set [2] the test system is Mus musculus. The experiment in a line: Antidepressant activity in mouse assessed as reduction in immobility time at 3 to 10 ug, icv measured 10 mins post-dose by forced swim test. The class given is functional, organism-based. In outline: (§2)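 Mice given a vehicle or peptide icv, then 20 min before testing kept in small individual cages at 22 ± 1 °C. The test begins 10 min after injection: groups of four swim for 6 min in Plexiglas cylinders (14 cm internal diameter) holding water at 22 ± 1 °C to 12 cm depth. Total immobility is scored by an automated system. Dose range 0.3–10 µg/animal; 10 mice per group.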

A further data set concerns the target Mu-type opioid receptor (Rattus norvegicus, UniProt P33535). Put plainly: Displacement of [3H]DAMGO from MOR in rat brain membranes. Format: cell membranes, Membrane. In outline:
(§3)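 Competitive binding on rat brain membranes: displacement of [³H]DAMGO (MOR) or [³H][Ile5,6]deltorphin-2 (DOR), reported as IC50. Three independent experiments, each run in duplicate, given as mean ± SEM. The DOR/MOR ratio is calculated from these IC50 values.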
For orientation: In a radioligand displacement assay an active substance lowers the binding of a labelled ligand.

The nature of data set [3]: Half life in rat brain homogenate by RP-HPLC analysis. Format: ADME, tissue-based. An outline of the steps: (§4)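 Peptides are incubated at 37 °C with rat brain homogenate as the protease source. Samples taken at 0, 7.5, 15, 22.5, 30 and 60 min are analysed by RP-HPLC to derive the degradation rate constant k and the half-life. Three independent experiments in duplicate; mean ± SEM.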

The subject of data set [4] is Mus musculus. Put plainly: Antinociceptive activity in icv dosed mouse assessed as inhibition of EM-2-induced jumping by hot-plate test. The class given is functional, organism-based. In outline: (§5)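 Hot-plate test in mice. Peptides are dissolved in DMSO, diluted with saline and given icv into the left ventricle (0.1–10 µg/animal). The read-out is latency to jumping, expressed as %MPE = (test − control latency)/(cut-off − control latency) × 100, with a 240 s cut-off. 10 mice per group.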
In general terms: In hot-plate and tail-flick tests a longer latency is read as antinociception.

Data set [5] concerns Mus musculus. Put plainly: Antidepressant activity in mouse assessed as reduction in immobility time at 3 ug, icv co-administered with naltrindole measured 10 mins post-dose by forced swim test. Format: functional, organism-based. In outline:
as §1

A further data set relates to Brain. The experiment in a line: Stability in rat brain homogenate assessed as degradation rate constant measured up to 60 mins by RP-HPLC analysis. Conditions: 1 h. The class given is ADME, tissue-based. In outline: as §4
The species named for data set [6] is Rattus norvegicus. The experiment in a line: Selectivity ratio of IC50 for KOR in guinea pig brain membranes to IC50 for MOR in rat brain membranes. The class given is cell membranes. In outline: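 Ratio of the KOR IC50, from displacement of [³H]nor-BNI in guinea pig brain membranes, to the MOR IC50, from displacement of [³H]DAMGO in rat brain membranes. Three independent experiments in duplicate.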

Data set [7] deals with Mus musculus. Put plainly: Antidepressant activity in mouse assessed as reduction in immobility time at 3 ug, icv measured 10 mins post-dose by tail suspension test. The class given is functional, organism-based. An outline of the steps: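 Tail suspension: mice held 20 min beforehand in small individual cages. Ten minutes after an icv injection of vehicle or peptide (3 µg/animal), each mouse is suspended by the tail with adhesive tape and immobility is recorded. 10 mice per group.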

For data set [8], the target named is Delta-type opioid receptor (Rattus norvegicus, UniProt P33533). Put plainly: Displacement of [3H](Ile5,6)deltorphin-2 from DOR in rat brain membranes. The class given is cell membranes, Membrane. An outline of the steps:
as §3

Data set [9] deals with Mus musculus. The experiment in a line: Antinociceptive activity in mouse assessed as inhibition of EM-2-induced jumping at 3 ug, icv co-administered with beta-funaltrexamine by hot-plate test. The class given is functional, organism-based. An outline of the steps: (§6)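 Hot-plate jumping latency in mice given the peptide at 3 µg/animal icv together with β-FNA (1 µg/animal), naltrindole (1 µg/animal) or nor-BNI (5 µg/animal, per the figure legend). Result is expressed as %MPE with a 240 s cut-off; 10 mice per group; one-way ANOVA with Student–Newman–Keuls.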

Data set [10] relates to Mus musculus. Put plainly: Antidepressant activity in icv dosed mouse assessed as reduction in immobility time measured 10 mins post-dose by forced swim test. Format: functional, organism-based. In outline:
as §2

The species entered for data set [11] is Rattus norvegicus. The experiment in a line: Selectivity ratio of IC50 for DOR in rat brain membranes to IC50 for MOR in rat brain membranes. The class given is cell membranes. In outline: as §3
Data set [12] has as its target Kappa-type opioid receptor (Cavia porcellus, UniProt P41144). The experiment in a line: Displacement of [3H]nor-BNI from KOR in guinea pig brain membranes. Format: cell membranes, Membrane.
For data set [13], the system named is Mus musculus. Put plainly: Antidepressant-like activity in mouse assessed as horizontal locomotor activity at 3 ug, icv measured […] post-dose by locomotor activity assay. Format: organism-based. Conditions: in vivo, icv_or_intrathecal, 20 min.
The test system of data set [14] is Mus musculus. Put plainly: Antinociceptive activity in mouse assessed as inhibition of EM-2-induced jumping at 3 ug, icv co-administered with nor-binaltorphimine by hot-plate test. Format: functional, organism-based. In outline: as §6
Data set [15] has as its system Mus musculus. Put plainly: Antinociceptive activity in mouse assessed as inhibition of EM-2-induced jumping at 3 ug, icv co-administered with naltrindole by hot-plate test. Format: functional, organism-based. An outline of the steps: as §6
The test system of data set [16] is Mus musculus. Put plainly: Antidepressant activity in mouse assessed as reduction in immobility time at 3 ug, icv co-administered with nor-binaltorphimine measured 10 mins post-dose by forced swim test. The class given is functional, organism-based. An outline of the steps:
as §1

Data set [17] has as its system Mus musculus. The experiment in a line: Antinociceptive activity in mouse assessed as inhibition of EM-2-induced jumping at 1 ug, icv by hot-plate test. Format: functional, organism-based.
Data set [18] has as its system Mus musculus. Put plainly: Antinociceptive activity in mouse assessed as inhibition of EM-2-induced jumping at 3 ug, icv by hot-plate test. Format: functional, organism-based. An outline of the steps: as §5
Data set [19] deals with Mus musculus. The experiment in a line: Toxicity in mouse assessed as mortality at >3 ug, icv. Format: organism-based. Conditions: in vivo, icv_or_intrathecal.
Data set [20] deals with Mus musculus. Put plainly: Antidepressant activity in mouse assessed as reduction in immobility time at 3 ug, icv measured 10 mins post-dose by forced swim test. The class given is functional, organism-based. An outline of the steps: as §2
The test system of data set [21] is Mus musculus. The experiment in a line: Toxicity in mouse assessed as increase in immobility time at >3 ug, icv by forced swim test. Conditions: in vivo, icv_or_intrathecal. The class given is organism-based.

Delta-type opioid receptor, sequence (P33533 whole entry): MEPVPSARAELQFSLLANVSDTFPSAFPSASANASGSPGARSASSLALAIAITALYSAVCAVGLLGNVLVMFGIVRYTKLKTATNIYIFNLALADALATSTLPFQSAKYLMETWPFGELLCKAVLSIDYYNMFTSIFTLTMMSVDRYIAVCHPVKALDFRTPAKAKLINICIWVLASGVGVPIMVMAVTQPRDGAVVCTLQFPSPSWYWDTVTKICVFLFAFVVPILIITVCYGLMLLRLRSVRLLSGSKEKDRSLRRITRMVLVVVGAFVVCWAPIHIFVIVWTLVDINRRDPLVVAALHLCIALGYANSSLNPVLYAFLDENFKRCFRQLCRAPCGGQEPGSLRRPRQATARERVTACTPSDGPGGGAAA
Kappa-type opioid receptor, sequence (P41144 whole entry): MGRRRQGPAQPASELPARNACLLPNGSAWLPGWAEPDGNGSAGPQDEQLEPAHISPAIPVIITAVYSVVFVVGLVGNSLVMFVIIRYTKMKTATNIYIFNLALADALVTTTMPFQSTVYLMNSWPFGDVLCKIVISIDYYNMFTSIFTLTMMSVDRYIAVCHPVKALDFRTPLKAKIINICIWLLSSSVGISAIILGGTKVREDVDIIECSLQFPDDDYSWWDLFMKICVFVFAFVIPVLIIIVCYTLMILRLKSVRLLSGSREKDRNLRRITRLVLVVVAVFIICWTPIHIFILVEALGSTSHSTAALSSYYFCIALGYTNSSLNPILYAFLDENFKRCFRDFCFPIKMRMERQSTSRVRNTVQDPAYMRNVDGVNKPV
Mu-type opioid receptor, sequence (P33535 whole entry): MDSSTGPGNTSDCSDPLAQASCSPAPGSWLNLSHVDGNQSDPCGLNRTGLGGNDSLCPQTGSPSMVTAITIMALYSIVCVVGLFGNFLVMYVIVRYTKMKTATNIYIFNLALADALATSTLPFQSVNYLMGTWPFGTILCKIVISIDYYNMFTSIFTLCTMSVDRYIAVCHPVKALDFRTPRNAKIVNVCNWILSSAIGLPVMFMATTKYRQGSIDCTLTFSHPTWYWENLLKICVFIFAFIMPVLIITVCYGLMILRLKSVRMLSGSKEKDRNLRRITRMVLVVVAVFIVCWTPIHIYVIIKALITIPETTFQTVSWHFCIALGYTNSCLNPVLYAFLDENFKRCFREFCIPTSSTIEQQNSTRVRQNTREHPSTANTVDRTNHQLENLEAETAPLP

Regarding `NC(=O)[C@H](Cc1ccccc1)NC(=O)[C@H](Cc1ccccc1)NC(=O)[C@H]1CN(C(=O)[C@@H](N)Cc2ccc(O)cc2)C[C@@H]1c1ccccc1` (mixture of isomers), the result with Mus musculus [1], in the data set with Mus musculus [2] and with Mus musculus [7] was Active. For the same compound, the IC50 (commonly the concentration that gives 50% inhibition) on Mu-type opioid receptor amounted to 0.85 nM; in data set [8] it was 9.06 nM; in data set [12], 27.1 nM. The half-life – broadly, the time needed for the level to fall by half in the phase considered – in [3] amounted to 32.5 min. Further, the inhibition entry with Mus musculus [4] was “Dose-dependent effect”. For the same compound, the result in the data set on Mus musculus [5] and in the data set with Mus musculus [16] was inactive. In addition, the K in the data set on Brain was 0.0212 min⁻¹. In addition, the Ratio IC50 in the data set filed under Rattus norvegicus [6] was 31.9; in the data set filed under Rattus norvegicus [11] it was 10.7. Further, in the data set with Mus musculus [9], the inhibition result was “inactive”. Further, the Activity entry with Mus musculus [10] was “Dose-dependent effect”; with Mus musculus [13] it was “Non-toxic”. Moreover, the inhibition entry in the data set with Mus musculus [14] and in the data set with Mus musculus [15] was “Active” each time.

Turning to `NC(=O)[C@H](Cc1ccccc1)NC(=O)[C@H](Cc1ccccc1)NC(=O)[C@@H]1CCCN1C(=O)[C@@H](N)Cc1ccc(O)cc1` [ENDOMORPHIN 2], in data set [3], the half-life was 6 min.

Take `Oc1ccc2c3c1O[C@H]1c4[nH]c5c(c4C[C@@]4(O)[C@@H](C2)N(CC2CC2)CC[C@]314)C[C@@]1(O)[C@H]2Cc3ccc(O)c4c3[C@@]1(CCN2CC1CC1)[C@H]5O4`: in the data set on Mus musculus [17], the inhibition result is “inactive”.

As for `NC(=O)[C@H](Cc1ccccc1)NC(=O)[C@H](Cc1ccccc1)NC(=O)[C@@H]1CN(C(=O)[C@@H](N)Cc2ccc(O)cc2)C[C@H]1c1ccccc1` (mixture of isomers), in the data set on Mus musculus [18], the inhibition result was “inactive”. Also, the Activity result in the data set on Mus musculus [19] and in the data set with Mus musculus [21] was “Toxic” in each case. The IC50 is 2.91 nM on Mu-type opioid receptor, over 1000 nM in [8] and over 1000 nM in [12]. In addition, in data set [3], the half-life was 38.3 min. Besides, the K in the data set with Brain amounted to 0.018 min⁻¹. In addition, the Ratio IC50 in the data set filed under Rattus norvegicus [6] and in the data set filed under Rattus norvegicus [11] was over 1000 throughout. For the same compound, the outcome in the data set with Mus musculus [20] and with Mus musculus [7] was inactive.

Consider `COC(=O)/C=C/C(=O)N[C@@H]1CC[C@@]2(O)[C@H]3Cc4ccc(O)c5c4[C@@]2(CCN3CC2CC2)[C@H]1O5`, for which the inhibition entry in the data set on Mus musculus [17] was “inactive”.

As to `Oc1ccc2c3c1O[C@H]1c4[nH]c5ccccc5c4C[C@@]4(O)[C@@H](C2)N(CC2CC2)CC[C@]314`, the inhibition result in the data set on Mus musculus [17] is “inactive”.
